Published values collected from several papers.
Target: Mitogen-activated protein kinase 8 (MAPK8, Homo sapiens, UniProt P45983)

Compound	assay	conditions	remaining binding
O=C(c1ccc(Nc2nccc(-c3cc4ccccc4s3)n2)cc1)N1CCC(N2CCCC2)CC1	binding, competition with immobilised ligand	1 µM	2.4%
CN(c1nccc(-c2cnn3ncccc23)n1)C1CC1	binding	1 µM	100%
c1cncc(-c2cccc(Nc3nccc(NC4CCCCC4)n3)c2)c1	binding, competition with immobilised ligand	10 µM	24%
N[C@H]1CCN(c2nccc(-c3cnn4ncccc34)n2)C1	binding, competition with immobilised ligand	1 µM	85%
Cc1c(NC(=O)c2cc(C(N)=O)nc3cc(F)ccc23)c(C(F)(F)F)nn1Cc1ccc(C(C)(C)C)cc1	cell-free assay, competition with immobilised ligand	1 µM	100%
C[C@H]1CCN(c2nccc(-c3cnn4ncccc34)n2)C1	binding, competition with immobilised ligand	1 µM	34%
C[C@@H]1CN(c2ccc3ncc(-c4ccc5[nH]nc(C6CC6)c5c4)n3n2)C[C@H](C)O1	binding, competition with immobilised ligand	50 nM	80%
Nc1ncc2c(n1)-c1c([nH]c3ccc(C#CC4CC4)cc13)CCCC2	binding, competition with immobilised ligand	1 µM	66%
COc1ccnn2ncc(-c3ccnc(N(C)C)n3)c12	binding	1 µM	75%
O=c1nc(-c2ccccn2)sc2ccccc12	binding, competition with immobilised ligand	1 µM	100%
COc1cnc(Nc2cccc(S(N)(=O)=O)c2)nc1N1CCN(c2ccccc2)C(=O)C1	binding, competition with immobilised ligand	1 µM	76%
Cc1cnn2ncc(-c3ccnc(N(C)C)n3)c2c1	binding	1 µM	67%
Cn1nc(C(=O)NCc2ccc(C(=O)O)cc2)cc1-c1ccc2[nH]ccc2c1	cell-free assay, competition with immobilised ligand	0.1 µM	88%
O=C(c1ccc(Nc2ncc(Cl)c(-c3cc4ccccc4s3)n2)cc1)N1CCC(N2CCCC2)CC1	binding, competition with immobilised ligand	1 µM	3%
O=C(NCC1CCOCC1)c1n[nH]cc1NC(=O)c1c(F)cccc1F	binding, competition with immobilised ligand	1 µM	16%
COC(=O)Nc1nc2ccc(C(=O)c3ccccc3)cc2[nH]1	cell-free assay, competition with immobilised ligand	10 µM	14%
C[C@H](c1ccnc(Nc2nc3ccc(-c4cc(N(C)C)ncn4)cc3[nH]2)c1)N1CCN(C(=O)CC(F)(F)F)CC1	cell-free assay, competition with immobilised ligand	0.1 µM	98%
CNC(=O)[C@@H]1CC[C@@H](n2c(-c3ccc4cnccc4c3)nc3ccc(C(=O)NCc4cccc(C(N)=O)c4)cc32)C1	binding, competition with immobilised ligand	1 µM	82%
NS(=O)(=O)c1cc(NC(=O)Cc2ccccc2)ccc1Oc1cccc(Cl)c1	cell-free assay, competition with immobilised ligand	1 µM	69%
c1cnn2ncc(-c3ccnc(N4CCC45COC5)n3)c2c1	binding, competition with immobilised ligand	1 µM	26%
CC(=O)N1CCC(c2ccc(C(=O)NC(=N)N)cc2C(F)(F)F)CC1	cell-free assay, competition with immobilised ligand	1 µM	73%
O=C(NCCCN1CCOCC1)c1ccc(Nc2nccc(-c3cc4ccccc4s3)n2)cc1	binding, competition with immobilised ligand	1 µM	9.8%
CN(C)c1nccc(-c2cnc3ncccn23)n1	binding, competition with immobilised ligand	1 µM	59%
CS(=O)(=O)N1CCCC(NC(=O)[C@H](CCC2CCCCC2)NC(=O)c2ccc(CNc3ncnc4c3nnn4-c3ccccc3)cc2)C1 (stereo partly drawn)	cell-free assay, competition with immobilised ligand	0.1 µM	85%
